According to ChEMBL document CHEMBL2321750, “Structural permutation of potent cytotoxin, polytheonamide B: discovery of cytotoxic Peptide with altered activity” (ACS Med Chem Lett, 2013):
Calls of active or inactive are those of the source. The rule behind the calls is not given here.

Key:
P388 [1] = assay: Cytotoxicity against mouse P388 cells assessed as cell viability after 92 hrs by XTT assay; type: functional, cell-based; details: P388, 92 h
P388 [2] = assay: Induction of H+/Na+ exchange activity in BCECF-loaded mouse P388 cells assessed as change in intracellular pH at 125 nM measured for 1.5 hrs by spectrofluorometric analysis; type: functional, cell-based
In short: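 P388 mouse leukemia cells loaded with BCECF-AM, which intracellular esterases hydrolyse to trapped BCECF. Cells were suspended in pH 7.8 MOPS buffer with 130 mM NaCl to impose a Na+ gradient. Peptides added at 0 s at 125 nM; exposure 1.5 h. Fluorescence was converted to intracellular pH using a nigericin calibration curve.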

[3] = Induction of H+/Na+ exchange activity in pyranine-encapsulated large unilamellar vesicle of egg yolk phosphatidylcholine/cholesterol at 10 uM administered 60 secs measured for 10 mins by spectrofluorometric analysis; type: physicochemical; details: 125 nM, in the assay text read “at 125 nM” for “at 10 uM”
In short: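 Liposomes of EYPC/cholesterol 2:1 carrying encapsulated pyranine, prepared in HEPES buffer with 200 mM NaCl. pH gradient: 6.5 inside, 7.5 outside. Peptides added at 60 s. H+/Na+ exchange followed as pH-dependent pyranine fluorescence increase, normalized to maximal exchange induced by Triton X-100.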

Activity [3] | Compound | IC50 (P388 [1]) | Activity (P388 [2])
– | CC[C@H](C)[C@H](NC(=O)[C@@H](CC(=O)NC)NC(=O)CNC(=O)[C@H](NC(=O)[C@@H](NC(=O)[C@@H](CC(=O)NC)NC(=O)[C@@H](NC(=O)[C@@H](CC(=O)NC)NC(=O)CNC(=O)CNC(=O)[C@H](C)NC(=O)[C@H](NC(=O)[C@H](CCC(=O)NC)NC(=O)[C@@H](CC(=O)NC)NC(=O)[C@@H](NC(=O)CNC(=O)[C@H](C)NC(=O)CNC(=O)[C@@H](NC(=O)[C@@H](CC(=O)NC)NC(=O)[C@H](C)NC(=O)[C@H](NC(=O)[C@H](C)NC(=O)CN)C(C)(C)C)C(C)(C)O)C(C)(C)C)C(C)(C)O)[C@@H](C)CC)C(C)(C)C)C(C)(C)O)C(=O)N[C@H](CC(=O)NC)C(=O)N[C@H](C(=O)N[C@H](CC(=O)NC)C(=O)N[C@@H](C)C(=O)N[C@H](CC(=O)NC)C(=O)N[C@H](C(=O)N[C@H](CO)C(=O)N[C@H](C(=O)N[C@H](CC(N)=O)C(=O)N[C@@H](Cc1cn(CCNS(=O)(=O)c2cccc3c(N(C)C)cccc23)nn1)C(=O)N[C@H](CC(N)=O)C(=O)N[C@@H](CCC(N)=O)C(=O)N[C@@H](C(=O)N[C@H](C(=O)O)[C@@H](C)O)[C@H](C)O)C(C)C)C(C)C)C(C)C | > 420 nM | –
Not Active | CC[C@H](C)[C@H](NC(=O)[C@@H](CC(=O)NC)NC(=O)CNC(=O)[C@H](NC(=O)[C@@H](NC(=O)[C@@H](CC(=O)NC)NC(=O)[C@@H](NC(=O)[C@@H](CC(=O)NC)NC(=O)CNC(=O)CNC(=O)[C@H](C)NC(=O)[C@H](NC(=O)[C@H](CCC(=O)NC)NC(=O)[C@@H](CC(=O)NC)NC(=O)[C@@H](NC(=O)CNC(=O)[C@H](C)NC(=O)CNC(=O)[C@@H](NC(=O)[C@@H](CC(=O)NC)NC(=O)[C@H](C)NC(=O)[C@H](NC(=O)[C@H](C)N)C(C)(C)C)C(C)(C)O)C(C)(C)C)C(C)(C)O)[C@@H](C)CC)C(C)(C)C)C(C)(C)O)C(=O)N[C@H](CC(=O)NC)C(=O)N[C@H](C(=O)N[C@H](CC(=O)NC)C(=O)N[C@@H](C)C(=O)N[C@H](CC(=O)NC)C(=O)N[C@H](C(=O)N[C@H](CO)C(=O)N[C@H](C(=O)N[C@H](CC(N)=O)C(=O)N[C@@H](Cc1cn(CCNS(=O)(=O)c2cccc3c(N(C)C)cccc23)nn1)C(=O)N[C@H](CC(N)=O)C(=O)N[C@@H](CCC(N)=O)C(=O)N[C@@H](C(=O)N[C@H](C(=O)O)[C@@H](C)O)[C@H](C)O)C(C)C)C(C)C)C(C)C | 3.7 nM | inactive
